According to ChEMBL document CHEMBL3272115, “Synthesis and microbiological activities of beta-(1-chloro-2-naphthyl) alanine and beta-(1-bromo-2-naphthyl) alanine” (1976):
≈ marks a conversion by molar mass, not a printed value. Calls of active or inactive are those of the source. No cut-off for these calls is given here.

How the values were obtained:
[1] = system: Lactiplantibacillus plantarum; experiment: Antimicrobial activity against Lactobacillus plantarum ATCC 8014 after 18 hrs by spectrophotometry; assay type: functional; details: ATCC 8014, 18 h
How it was run: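 Basal lactic-acid-bacteria medium with 0.2 µg/ml calcium pantothenate and 0.02 µg/ml pantethine; phenylalanine and tyrosine omitted, and tryptophan lowered to 3 µg/ml; for this strain, Phe and Tyr at 1 µg/ml. Aqueous stock (1 mg/ml) serially diluted, up to 200 µg/ml. Incubated at 30° for 18 h. Absorbance read at 625 nm versus an uninoculated blank. MIC from at least six repeats.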

[2] = Antimicrobial activity against Leuconostoc dextranicum ATCC 8086 after 18 hrs by spectrophotometry; assay type: functional, Leuconostoc mesenteroides subsp. dextranicum; details: Leuconostoc mesenteroides, ATCC 8086, 18 h
How it was run: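 Basal lactic-acid-bacteria medium with 0.2 µg/ml calcium pantothenate and 0.02 µg/ml pantethine; Phe and Tyr omitted, Trp at 3 µg/ml; phosphate raised fourfold and 100 µg/ml glutamine added. Aqueous stock (1 mg/ml) serially diluted, up to 200 µg/ml. Incubated at 30° for 18 h. Turbidity read at 625 nm against an uninoculated blank. MIC from at least six repeats.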

[3] = system: Lactiplantibacillus plantarum; experiment: Antimicrobial activity against Lactobacillus plantarum ATCC 8014 after 18 hrs by spectrophotometry in presence of 40 ug/ml each of phenylalanine,tyrosine and tryptophan; assay type: functional
[4] = system: Leuconostoc mesenteroides subsp. dextranicum; experiment: (§1) Antimicrobial activity against Leuconostoc dextranicum ATCC 8086 after 18 hrs by spectrophotometry in presence of 40 ug/ml each of phenylalanine,tyrosine and tryptophan; assay type: functional
[5] = system: Escherichia coli; experiment: Antimicrobial activity against Escherichia coli ATCC 9723 after 16 hrs by spectrophotometry; assay type: functional; details: ATCC 9723, 16 h
How it was run: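 Stock of 10 mg in 10 ml sterile water (slight warming), serially diluted into autoclaved medium tubes, tested up to 200 µg/ml. Incubated at 37° for 16 h after inoculation. Turbidity read at 625 nm against an uninoculated medium blank. MIC taken as the minimum inhibitory concentration, with controls and at least six repeat assays.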

[6] = as §1; assay type: functional, Leuconostoc mesenteroides subsp. dextranicum; details: Leuconostoc mesenteroides, ATCC 8086, 18 h

SMILES	MIC [2] [µg/mL]	MIC [4]	MIC [5] [µg/mL]	MIC [6] [µg/mL]	MIC [1] [µg/mL]	MIC [3]	MIC ([3]; ATCC 8014, 18 h) [µg/mL]
NC(Cc1ccc2ccccc2c1)C(=O)O (stereo not drawn)	> 200	–	> 200	–	> 200	–	–
NC(Cc1cccc2ccccc12)C(=O)O (stereo not drawn)	200 (≈ 929 µM)	Active	> 200	–	200 (≈ 929 µM)	Active	–
NC(Cc1ccc2ccccc2c1Br)C(=O)O (racemic)	200 (≈ 680 µM)	Active	200 (≈ 680 µM)	–	200 (≈ 680 µM)	Active	–

The next compounds have a lower MIC [2] than those just listed; values first:

MIC [2] [µg/mL]	MIC [4]	MIC [5] [µg/mL]	MIC [6] [µg/mL]	SMILES	MIC [1] [µg/mL]	MIC [3]	MIC ([3]; ATCC 8014, 18 h) [µg/mL]
20 (≈ 80.1 µM)	Active	> 200	–	NC(Cc1ccc2ccccc2c1Cl)C(=O)O (racemic)	20 (≈ 80.1 µM)	Active	–
6 (≈ 27.8 µM)	–	2 (≈ 9.27 µM)	200	NC(Cc1ccc(O)cc1Cl)C(=O)O (stereo not drawn)	0.6 (≈ 2.78 µM)	–	200
